Calls of active or inactive are those of the source.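 Rule for the calls, unless noted: active = viability at or under a set limit in both replicates, limit being median viability minus 3 SD (cut at about 48% in these data, passing the limit was not always enough); inconclusive = at or under the limit in just one replicate; inactive = at or above the limit in both replicates.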
Columns and labels:
[1] = reducers of endogenous Her2 protein level, primary screen, SKBR3 breast tumor cells, AlphaScreen, ATP viability (AID 461;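 active = Her2 level under about 52% in both replicate screens, with viability over 70% of control, limit read from the data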;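 for Her2 level: lower value means less Her2 protein in the cells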;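 for viability: percent of carrier control wells set as 100% viability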); settings: 18-24 h, measured here: SKBR3 viability, ATP luminescence, at 10 µM
[2] = biological target: Receptor tyrosine-protein kinase erbB-2 (Homo sapiens) (UniProt P04626); test: as above; settings: 18-24 h, at 10 µM, stronger effect = lower value
Sequence of Receptor tyrosine-protein kinase erbB-2 (Homo sapiens) (P04626 whole entry, looked up): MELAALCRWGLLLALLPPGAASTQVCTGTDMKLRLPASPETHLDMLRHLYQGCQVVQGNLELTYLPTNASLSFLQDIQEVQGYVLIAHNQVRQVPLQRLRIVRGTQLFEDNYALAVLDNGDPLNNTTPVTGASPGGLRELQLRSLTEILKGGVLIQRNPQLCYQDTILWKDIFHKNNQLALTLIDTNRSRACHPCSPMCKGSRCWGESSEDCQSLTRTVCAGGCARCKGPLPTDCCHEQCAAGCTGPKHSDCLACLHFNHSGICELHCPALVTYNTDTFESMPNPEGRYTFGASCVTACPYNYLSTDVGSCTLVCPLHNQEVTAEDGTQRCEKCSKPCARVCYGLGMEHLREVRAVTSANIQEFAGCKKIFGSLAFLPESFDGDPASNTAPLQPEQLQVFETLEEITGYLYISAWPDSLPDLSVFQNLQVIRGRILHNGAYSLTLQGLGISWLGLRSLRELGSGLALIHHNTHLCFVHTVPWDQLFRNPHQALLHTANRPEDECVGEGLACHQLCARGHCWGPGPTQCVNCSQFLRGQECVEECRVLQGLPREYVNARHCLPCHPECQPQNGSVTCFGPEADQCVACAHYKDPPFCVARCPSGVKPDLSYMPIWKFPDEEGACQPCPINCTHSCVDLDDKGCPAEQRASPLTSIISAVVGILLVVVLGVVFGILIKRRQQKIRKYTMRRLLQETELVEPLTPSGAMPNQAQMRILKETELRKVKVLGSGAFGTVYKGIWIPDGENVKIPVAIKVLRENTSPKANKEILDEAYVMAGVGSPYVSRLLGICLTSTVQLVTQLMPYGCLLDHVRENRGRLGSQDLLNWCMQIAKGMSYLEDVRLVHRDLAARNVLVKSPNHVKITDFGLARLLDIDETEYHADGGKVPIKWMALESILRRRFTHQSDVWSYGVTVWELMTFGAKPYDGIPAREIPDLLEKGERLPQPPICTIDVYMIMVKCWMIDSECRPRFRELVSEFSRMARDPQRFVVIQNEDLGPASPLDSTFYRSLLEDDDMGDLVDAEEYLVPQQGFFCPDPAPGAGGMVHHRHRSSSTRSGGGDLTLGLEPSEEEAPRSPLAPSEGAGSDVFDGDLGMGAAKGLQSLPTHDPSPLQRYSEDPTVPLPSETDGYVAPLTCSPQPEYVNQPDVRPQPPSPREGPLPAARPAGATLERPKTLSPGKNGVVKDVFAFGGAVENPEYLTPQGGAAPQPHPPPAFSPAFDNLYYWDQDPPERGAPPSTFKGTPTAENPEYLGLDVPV

[3] = SK-BR-3 cell growth inhibitors, pilot screen, 24 h, human (AID 572;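 active = viability at or below 10% of carrier control in both of two separate runs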;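 note: compound exposure lasted between 18 and 24 h rather than exactly 24 h; 100% = carrier-treated control wells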); settings: SK-BR-3 viability, CellTiter-Glo luminescence, at 10 µM, stronger effect = lower value
[4] = HUVEC growth inhibition – cell-based, human, primary screen (AID 575;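 active = viability at or below 30% in both replicate assays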;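 note: 100% = median of untreated cell wells with 0.1% DMSO on each plate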); settings: HUVEC proliferation, CellTiter-Glo luminescence, 72 h; at 10 µM; stronger effect = lower value
Procedure, shortened: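 Timing: 72 h treatment at 37 °C; material: HUVEC primary cells; technique: CellTiter-Glo luminescence measuring cellular ATP; controls: vehicle and MePR control wells; measure: percent of median DMSO-control luminescence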

[5] = growth inhibitors of H69AR lung tumor, primary screen, human, duplicate replicates (AID 580); settings: H69AR lung tumor cells viability, ATP luminescence, 72 h; at 10 µM; stronger effect = lower value;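 note: 100% = mean luminescence of untreated wells and 0% = no signal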
[6] = reversal of MRP1-mediated doxorubicin resistance, pilot screen, H69AR cells, doxorubicin co-treatment (AID 601;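 active = viability loss from added drug above about 55%, and viability with drug at most 40%, in both replicates, limit read from the data, passing the limit was not always enough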); settings: CellTiter-Glo, 72 h, at 10 µM; for differential viability (reversal): stronger effect = higher value
[7] = 384-well plate pilot, post-Golgi transport modulator project, inhibition of yeast transport mutant growth (AID 636; in the data active = inhibition above about 31%); settings: absorbance 615 nm, about 18 h, stronger effect = higher value
[8] = growth suppression of yeast trafficking mutant, preliminary HTS, modulators of trafficking downstream of Golgi apparatus project, 1536-format plate, OD 615 nm (AID 637; in the data active = inhibition above about 30%); settings: yeast transport mutant growth, absorbance 615 nm, 18 h; stronger effect = higher value
[9] = H69AR cells + 2 uM doxorubicin, measured here: viability with 2 uM doxorubicin, stronger effect = lower value
[10] = H69AR cells, compound alone cytotoxicity

Row | Compound | viability [1] [%] | Her2 level [2] | viability [3] | viability [4] | viability [5] | differential viability (reversal) ([6]; H69AR cells + 2 uM doxorubicin) | viability [6, 9] [%] | viability [6, 10] [%] | inhibition [7] | inhibition [8]
1 | O=C(OCc1cc2ccccc2[nH]c1=O)c1ccncc1 | 90.5 | 89% (inactive) | 90.5% (inactive) | 76.4% (inactive) | 79.2% (inactive) | -10.5% (inactive) | 89.7 | 79.2 | -4.34% (inactive) | -2.74% (inactive)
2 | Cn1nc(C(=O)NC2CCCCCC2)ccc1=O | 126 | 104% (inactive) | 126% (inactive) | 101% (inactive) | 111% (inactive) | 19.2% (inactive) | 92 | 111 | -2.6% (inactive) | -0.79% (inactive)
3 | Cc1ccc(NC(=O)CCN2CCc3ccccc3C2)cc1 | 91.5 | 92.5% (inactive) | 91.5% (inactive) | 109% (inactive) | 99.7% (inactive) | -0.975% (inactive) | 101 | 99.7 | -5.21% (inactive) | -4.92% (inactive)
4 | Cn1c(SCC(N)=O)nnc1C1CCN(S(=O)(=O)c2ccccc2C(F)(F)F)CC1 | 114 | 97.5% (inactive) | 114% (inactive) | 112% (inactive) | 104% (inactive) | 7.31% (inactive) | 96.5 | 104 | -7.03% (inactive) | -0.33% (inactive)
5 | Cc1noc(C)c1CSc1nc2cc(S(=O)(=O)N3CCOCC3)ccc2o1 | 98.5 | 93% (inactive) | 98.5% (inactive) | 96.7% (inactive) | 83.6% (inactive) | -0.29% (inactive) | 83.9 | 83.6 | -5.48% (inactive) | 5.56% (inactive)
6 | CCNC(=O)N(C)c1nncnc1C(=O)NC | 85 | 88% (inactive) | 85% (inactive) | 89.8% (inactive) | 95.8% (inactive) | 6.2% (inactive) | 89.6 | 95.8 | -3.6% (inactive) | 5.57% (inactive)
7 | CCOc1cccc(OCCOCCN2CCCC2)c1 | 107 | 89% (inactive) | 107% (inactive) | 91.3% (inactive) | 89.4% (inactive) | -1.11% (inactive) | 90.5 | 89.4 | -6.22% (inactive) | -3.17% (inactive)
8 | CCn1c(=O)n(CC(=O)Nc2cc(OC)ccc2OC)c(=O)c2ccccc21 | 110 | 77% (inactive) | 110% (inactive) | 86% (inactive) | 87.4% (inactive) | 17.7% (inactive) | 69.7 | 87.4 | -0.66% (inactive) | -0.32% (inactive)
9 | Cc1cc(C(=O)NCCCN2CCOCC2)n(-c2ccccc2)n1 | 94.5 | 100% (inactive) | 94.5% (inactive) | 106% (inactive) | 102% (inactive) | 9.44% (inactive) | 92.2 | 102 | -2.27% (inactive) | 3.61% (inactive)
10 | Cc1cc(-c2ccccc2)c2c3c(cn2n1)c(=O)n(C)c(=O)n3C | 108 | 83% (inactive) | 108% (inactive) | 84.3% (inactive) | 75.6% (inactive) | -0.565% (inactive) | 76.1 | 75.6 | -2.37% (inactive) | 0.33% (inactive)
11 | O=C(Nc1ccc(N2C(=O)C3C4C=CC(C4)C3C2=O)cc1)Nc1cccnc1 (stereo not given) | 108 | 83% (inactive) | 108% (inactive) | 75.3% (inactive) | 86% (inactive) | -0.065% (inactive) | 86.1 | 86 | -3.29% (inactive) | -1.33% (inactive)
12 | CCCc1nn(CCc2ccccn2)c(N)c1CC | 114 | 91% (inactive) | 114% (inactive) | 89.4% (inactive) | 96.5% (inactive) | 3.08% (inactive) | 93.5 | 96.5 | -6% (inactive) | 0.66% (inactive)
13 | CC(C(=O)N1CCCCC1)n1ncn2cccc2c1=O (stereo not given) | 93.5 | 93.5% (inactive) | 93.5% (inactive) | 94.2% (inactive) | 102% (inactive) | 17.3% (inactive) | 85.1 | 102 | -1.58% (inactive) | -2.91% (inactive)
14 | CC(C)(C)NC(=O)NC(=O)COc1ccccc1C#N | 104 | 90.5% (inactive) | 104% (inactive) | 108% (inactive) | 106% (inactive) | 25.7% (inactive) | 80.7 | 106 | -6.49% (inactive) | -2.38% (inactive)
15 | CCC(=O)Nc1cc(C(=O)NCC2CCCN2CC)c(OC)cc1N(C)C (stereo not given) | 101 | 111% (inactive) | 101% (inactive) | 91.8% (inactive) | 114% (inactive) | 19.7% (inactive) | 93.9 | 114 | -1.47% (inactive) | -3.23% (inactive)
16 | S=C(c1ccc(-c2cc(Cl)ccc2Cl)o1)N1CCOCC1 | 80.5 | 85% (inactive) | 80.5% (inactive) | 86.4% (inactive) | 98.5% (inactive) | -8.1% (inactive) | 107 | 98.5 | -0.4% (inactive) | 5.16% (inactive)
17 | Cc1sc2ncnc(OCC(=O)N3CCN(S(=O)(=O)c4ccc(Cl)cc4)CC3)c2c1C | 92.5 | 86% (inactive) | 92.5% (inactive) | 89.2% (inactive) | 84.8% (inactive) | 0.87% (inactive) | 84 | 84.8 | 0.53% (inactive) | -0.91% (inactive)
18 | C=C(C)Cn1c(SCC)nc2ccccc2c1=O | 93 | 97.5% (inactive) | 93% (inactive) | 104% (inactive) | 85.6% (inactive) | -3% (inactive) | 88.6 | 85.6 | -5.39% (inactive) | -3.27% (inactive)
19 | CSCCC(NS(=O)(=O)c1ccc2c(c1)oc(=O)n2C)C(=O)NC1CCCCC1 (stereo not given) | 91 | 110% (inactive) | 91% (inactive) | 87.4% (inactive) | 103% (inactive) | 12.6% (inactive) | 90.1 | 103 | 0.9% (inactive) | -3.17% (inactive)
20 | Nc1nonc1-c1noc(CCCCCN2C(=O)c3ccccc3C2=O)n1 | 102 | 102% (inactive) | 102% (inactive) | 108% (inactive) | 105% (inactive) | 7.63% (inactive) | 97.6 | 105 | -4.4% (inactive) | -6.61% (inactive)
21 | COc1ccc(CC(=O)N2CCOCC2)cc1OC | 97.5 | 99% (inactive) | 97.5% (inactive) | 102% (inactive) | 91.9% (inactive) | -2.21% (inactive) | 94.2 | 91.9 | 0.13% (inactive) | 3.28% (inactive)
22 | COc1ccc(C2CC(=O)c3cnc(NC(=O)c4ccccc4OC)nc3C2)c(OC)c1 (stereo not given) | 97.5 | 49% (active) | 97.5% (inactive) | 75.1% (inactive) | 87% (inactive) | -5.78% (inactive) | 92.7 | 87 | -5.07% (inactive) | 1.15% (inactive)
23 | Cc1ccc(C(=O)Nc2nc3c(s2)CCCC3)o1 | 104 | 72% (inactive) | 104% (inactive) | 60.9% (inactive) | 73.3% (inactive) | -5.85% (inactive) | 79.1 | 73.3 | -1.71% (inactive) | 16.6% (inactive)
24 | C=CCSc1nnc(-c2ccccc2NC(C)=O)c(=O)[nH]1 | 106 | 105% (inactive) | 106% (inactive) | 105% (inactive) | 93% (inactive) | 9.55% (inactive) | 83.4 | 93 | -3.03% (inactive) | -0.36% (inactive)
25 | COc1ccc(-c2nnc(SCC(=O)N3CCCCC3)o2)cc1OC | 104 | 104% (inactive) | 104% (inactive) | 88.7% (inactive) | 97.5% (inactive) | 5.33% (inactive) | 92.1 | 97.5 | -2.93% (inactive) | -5.9% (inactive)
26 | N#CC1=C(N)N(c2ccccc2)C2=C(C(=O)CCC2)C1c1cccs1 (stereo not given) | 96.5 | 97.5% (inactive) | 96.5% (inactive) | 80.8% (inactive) | 70.3% (inactive) | 46.8% (inactive) | 23.5 | 70.3 | -5.95% (inactive) | 0.83% (inactive)
27 | C=CCN(C(=O)CNC(=O)c1ccco1)C(C(=O)NC1CCCCC1)c1ccccc1F (stereo not given) | 108 | 108% (inactive) | 108% (inactive) | 96.2% (inactive) | 100% (inactive) | 6.92% (inactive) | 93.5 | 100 | -2.43% (inactive) | 1.27% (inactive)

Reference: PubChem BioAssay
